Data as given in paper PMC2883079 (European Journal of Immunology, 2009).
“And” between values parts separate entries of the source, which are not always exact repeats. Equal values may be shown once. Read-outs that look alike come from different tables or passages of the source. No end group written: not given here.

Assays:
[1] = tested on: immature DC (iDC), bone marrow-derived, 6 days in GM-CSF; test: Chemotaxis assay, iDC cultured in GM-CSF for 6 days; format: cell-based, mouse; conditions: 1.5 h
Antimicrobial activity = format: cell-based; conditions: data not shown
[2] = tested on: HEK293 cells expressing human CCR6; test: Chemotaxis assay, HEK293 cells expressing human CCR6; format: cell-based; conditions: HEK293 cells overexpressing human CCR6, 5 h
Outline: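 48-well chemotaxis chamber, 5 h. Cells at 5×10^5 per mL in RPMI 1640 with 1% BSA, which also served as diluent and no-peptide control. CCL20 positive control. Migrated cells counted in three random ×400 fields per well, triplicate wells, as mean per field. MI = count at optimal concentration / control count. One-tailed Student's t-test. Representative of at least three experiments.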

neutrophils = test: Chemotaxis assay, peritoneal neutrophils; format: cell-based, mouse; conditions: at least 90% pure, positive control at 45 ng/mL
Outline: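 Mouse peritoneal neutrophils, identified by morphology and at least 90% pure. Tested in 48-well chemotaxis chambers with N-formylmethionyl leucyl phenylalanine as positive control and RPMI 1640/1% BSA as medium and no-peptide control. Cells at 5×10^5 per mL. Migrated cells counted in three random ×400 fields per well in triplicate wells. Reported as mean per field. One-tailed Student's t-test.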

CD4 T cells = test: Chemotaxis of CD4 T cells; format: cell-based; conditions: species of cells not stated
Outline: (§1)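 In 48-well chemotaxis chambers, cells migrated for 4 h. Human CD4+ cells came from Ficoll–Paque mononuclear cells of donor blood or bone marrow, with CCL20 as positive control. Mouse cells were splenic CD4+ from magnetic positive selection, CD4/CD3-stained, with CXCL12a as control. Cells were at 5×10^5/mL in RPMI 1640/1% BSA, the medium also used to dilute peptides. Three ×400 fields were counted per triplicate well. MI = migrated cells at optimal concentration / peptide-free control. One-tailed t-test.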

human CD4^+ T cells = test: Chemotaxis assay, human CD4+ T cells; format: cell-based; conditions: for optimal concentration for chemotaxis / migratory index (MI): 4 h; for migratory index (MI): at optimal concentration
Outline: as §1

mouse CD4^+ T cells = test: Chemotaxis assay, mouse CD4+ T cells; format: cell-based; conditions: 4 h
Outline: as §1

[3] = cited from earlier work
mature DC (mDC) = test: Chemotaxis assay, LPS-matured DC; format: cell-based, mouse; conditions: DC matured 24 h with 100 ng/mL E. coli LPS; 1.5 h
Outline: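 Mouse tibia/femur marrow at 3.75×10^5 cells/mL with GM-CSF supernatant (5%, 500 U/mL), refed day 3. Day 6 cultures then had LPS for 24 h. Phenotyped by flow for CD11c/MHC II, CD86, CD54, Gr1 and B220. 48-well chamber, 1.5 h, RPMI/1% BSA, cells at 5×10^5 per mL. CCL19 positive control. Three ×400 fields per well, triplicate wells, SD over nine counts, one-tailed t-test.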

[4] = tested on: immature DC (iDC), bone marrow-derived, 7 days in GM-CSF; test: Chemotaxis assay, iDC cultured in GM-CSF for 7 days; format: cell-based, mouse
Outline: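 Mouse tibia/femur marrow cells were seeded at 3.75×10^5/mL in complete medium with 5% (500 U/mL) GM-CSF supernatant, refed on day 3. Loosely adherent cells were harvested on day 6 or day 7. Migration ran 1.5 h in 48-well chambers, cells at 5×10^5/mL in RPMI 1640/1% BSA, with CCL20 as positive control. Three ×400 fields were counted per triplicate well. MI = migrated cells at optimal peptide / control medium. One-tailed t-test, p<0.05.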

[5] = d7iDC, at peak peptide concentration, 1.5 h
[6] = d6iDC, p<0.05 vs control medium

For “EPVSCIRNGGICQYRCIGLRHKIGTCGSPFKCCK (also: bicyclic or more (positions not given here)) [Defb8]”, the “migration of iDC (result in words)” value ([1]; iDC, days of culture not stated (Fig. 4A)) was “can chemoattract iDC”, the “antimicrobial activity (result in words)” value (Antimicrobial activity) was “much reduced antimicrobial activity compared with Defr1” and the “chemoattraction of CCR6-expressing cells (result in words)” value (“chemoattraction of CCR6-expressing cells” for short) [2] was “neither Defr1 nor the six cysteine allele Defb8, can chemoattract these cells”.

With N-formylmethionyl leucyl phenyalanine the “migration of neutrophils (result in words)” value (neutrophils) was “significant migration”.

In the case of “DPVTYIRNGGICQYRCIGLRHKIGTCGSPFKCCK (disulfide (positions not given here)) [Defr1]”, the “chemoattraction of CD4 T cells (result in words)” value (CD4 T cells) is reported as “attracting CD4 T cells”, the “activity relative to Defr1 Y5C and Defr1-1c^V (peak concentration)” value (human CD4^+ T cells) is reported as “tenfold more active” and the “optimal concentration for chemotaxis” value (human CD4^+ T cells) is reported as 10 ng/mL. The “migratory index (MI)” value (human CD4^+ T cells) was 8 and 9, the “optimal / only significant concentration for chemotaxis” value (mouse CD4^+ T cells) was 10 ng/mL and the “migratory index (MI)” value (mouse CD4^+ T cells; at optimal concentration) was 2.5. For the same molecule, the “antimicrobial activity (result in words)” value [3] was “potent antimicrobial activity”, the “migration of mDC (result in words)” value (mature DC (mDC)) was “do not show significant migration” and the “peptide concentration giving peak migration” value ([1]; d6iDC) was 10 ng/mL. For the same molecule, the “peptide concentration giving peak migration” value ([4]; d7iDC, 1.5 h) was 1 ng/mL, the “migratory index (MI)” value [4, 5] was ~3.5 and the “migratory index (MI)” value ([4]; d7iDC, peptide at 0.1 ng/mL, p<0.05) was 2.5. The “chemoattraction of CCR6-expressing cells” value [2] was “neither Defr1 nor the six cysteine allele Defb8, can chemoattract these cells”.

With “ELDHCHTNGGYCVRAICPPSARRPGSCFPEKNPCCKYMK (also: bicyclic or more (positions not given here)) [Defb2]” the “chemoattraction of CD4 T cells (result in words)” value (CD4 T cells) was “attracting CD4 T cells”, the “migration of mDC (result in words)” value (mature DC (mDC)) was “do not show significant migration” and the “migration of d7iDC (result in words)” value ([4]; all concentrations tested, p<0.05 vs control) was “statistically significant migration”. For the same molecule, the “migratory index (MI)” value [4, 5] was 3.0.

For “DPVTYIRNGGIAQYRAIGLRHKIGTAGSPFKCAK (disulfide (positions not given here)) [Defr1-1c^V]”, the “optimal concentration for chemotaxis” value (human CD4^+ T cells) was 100 ng/mL, the “migratory index (MI)” value (human CD4^+ T cells) was 5.5 and the “optimal / only significant concentration for chemotaxis” value (mouse CD4^+ T cells) was 100 ng/mL. The “migration of mDC (result in words)” value (mature DC (mDC)) was “Neither peptide could induce migration”, the “migration of iDC (result in words)” value [1, 6] was “Neither peptide could induce migration” and the “chemoattraction of CCR6-expressing cells” value [2] was “unable to chemoattract these cells”.

In the case of “DPVTCIRNGGICQYRCIGLRHKIGTCGSPFKCCK (also: bicyclic or more (positions not given here)) [Defr1-Y5C]”, the “optimal concentration for chemotaxis” value (human CD4^+ T cells) is reported as 100 ng/mL, the “migratory index (MI)” value (human CD4^+ T cells) is reported as 5.5 and the “optimal / only significant concentration for chemotaxis” value (mouse CD4^+ T cells) is reported as 100 ng/mL. For the same molecule, the “antimicrobial activity (result in words)” value [3] was “poor antimicrobial activity”, the “migration of mDC (result in words)” value (mature DC (mDC)) was “Neither peptide could induce migration” and the “migration of iDC (result in words)” value [1, 6] was “Neither peptide could induce migration”. For the same molecule, the “chemoattraction of CCR6-expressing cells” value [2] was “unable to chemoattract these cells”.

In the case of “CCL20: recognised chemokine ligand for the CCR6 receptor, positive control [reference compound]”, the “chemoattraction of CCR6-expressing cells” value [2] is reported as “can chemoattract these cells”.

B1: CCL19: chemokine, positive control for mDC migration (protein, UniProt Q99731 22-98, looked up)
C-C motif chemokine 19: GTNDAEDCCLSVTQKPIPGYIVRNFHYLLIKDGCRVPAVVFTTLRGRQLCAPPDQPWVERIIQRLQRTSAKMKRRSS
With B1 the “migration of mDC (result in words)” value (mature DC (mDC)) was “statistically significant migration”.
